Measurements reported in ChEMBL document CHEMBL1129039 (J Med Chem, 1996).
Active and inactive are the calls of the source. The rule behind the calls is not given here.

What was measured:
B2 bradykinin receptor [1] = molecular target: T1, B2 bradykinin receptor (Homo sapiens, UniProt P30411); test: Binding affinity towards Bradykinin receptor B2 in human S34 clone cells; format: cell-based
T1 sequence (P30411 whole entry): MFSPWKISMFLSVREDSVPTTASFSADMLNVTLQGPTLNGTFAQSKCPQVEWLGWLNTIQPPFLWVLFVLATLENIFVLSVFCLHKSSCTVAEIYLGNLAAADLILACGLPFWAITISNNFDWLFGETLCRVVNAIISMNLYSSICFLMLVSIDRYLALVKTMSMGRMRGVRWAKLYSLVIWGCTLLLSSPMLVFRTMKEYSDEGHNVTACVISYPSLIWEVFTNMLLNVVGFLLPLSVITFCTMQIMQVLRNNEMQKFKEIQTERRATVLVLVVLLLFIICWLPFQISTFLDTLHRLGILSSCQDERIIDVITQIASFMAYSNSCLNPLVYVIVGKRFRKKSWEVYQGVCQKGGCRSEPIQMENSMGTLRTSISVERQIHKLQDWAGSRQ

[2] = Binding affinity towards bradykinin receptor using [3H]BK as radioligand in guinea pig ileum; format: tissue-based, Cavia porcellus
How it was run: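 Ileal membranes from Duncan-Hartley guinea pigs, 0.2 mg/mL, room temperature in 25 mM TES pH 6.8 with 1,10-phenanthroline, DTT, captopril, bacitracin, thiorphan, 0.1% BSA. […] Filtered on PEI-pretreated GF/B, washed with cold Tris pH 7.5/NaCl/BSA, scintillation counted. Mean ± SD, n = 4.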

[3] = In vitro stability was measured in human plasma tissue preparation; format: ADME
[4] = molecular target: B1 bradykinin receptor (Oryctolagus cuniculus); test: In vitro Bradykinin receptor B1 antagonist activity in functional tissue within rabbit aorta
[5] = In vitro stability was measured in rat kidney tissue preparation; format: ADME
How it was run: (§1)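 Lung or kidney cortical membranes made by differential centrifugation and stored at -20 °C. Dilutions in PBS: porcine kidney 1:10, rat kidney 1:100, porcine lung 1:1. Compound at 1 mM in PBS, 10 μL, incubated with 90 μL diluted membranes for various times. Quenched with ethanol, centrifuged.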

[6] = In vitro stability was measured in porcine kidney tissue preparation; format: ADME, Sus scrofa; settings: pig; how it was run: as §1
B2 bradykinin receptor [7] = molecular target: T2, B2 bradykinin receptor (Rattus norvegicus, UniProt P25023); test: In vitro Bradykinin receptor B2 antagonist activity by using rat uterus functional assay; format: tissue-based; settings: read-out: pA2 (converted)
T2 sequence (P25023 whole entry): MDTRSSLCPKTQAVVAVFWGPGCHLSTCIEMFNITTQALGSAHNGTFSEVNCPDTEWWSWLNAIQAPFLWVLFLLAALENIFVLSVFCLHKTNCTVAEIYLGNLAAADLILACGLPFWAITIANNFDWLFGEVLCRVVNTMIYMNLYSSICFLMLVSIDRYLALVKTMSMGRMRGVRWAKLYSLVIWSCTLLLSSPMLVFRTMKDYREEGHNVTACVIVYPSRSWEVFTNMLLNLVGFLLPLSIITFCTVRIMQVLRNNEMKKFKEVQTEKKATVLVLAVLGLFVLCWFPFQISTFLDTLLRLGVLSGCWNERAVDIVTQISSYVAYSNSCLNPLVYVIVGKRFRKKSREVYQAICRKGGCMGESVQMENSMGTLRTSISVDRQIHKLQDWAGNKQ
How it was run: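 Uterine horns from female Sprague-Dawley rats primed with stilbesterol (100 μg/kg) 18 h earlier. Tissue held at 1 g tension in De Jalon's solution, 31 °C, aerated. Potency by Arunlakshana-Schild analysis.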

[8] = In vitro stability was measured in porcine lung tissue preparation; format: ADME, Sus scrofa; settings: pig; how it was run: as §1
Oryctolagus cuniculus [9] = test: Effective dose for bradykinin B2 activity after administration (0.03 ug/kg/min) in rabbit; format: functional
Oryctolagus cuniculus [10] = test: Effective dose for bradykinin B1 activity after administration (1 ug/kg/min) in rabbit; format: functional
Oryctolagus cuniculus [11] = test: Effective dose for bradykinin B2 activity after administration (0.1 ug/kg/min) in rabbit; format: functional
Oryctolagus cuniculus [12] = test: Effective dose for bradykinin B2 activity after administration (0.01 ug/kg/min) in rabbit; format: functional
Oryctolagus cuniculus [13] = test: Effective dose for bradykinin B1 activity after administration (10 ug/kg/min) in rabbit; format: functional
Oryctolagus cuniculus [14] = test: Effective dose for bradykinin B1 activity after administration (3 ug/kg/min) in rabbit; format: functional
Rattus norvegicus [15] = test: Percent inhibition after subcutaneously administration compound at 3H in rat; expressed as percent inhibition; format: functional
Oryctolagus cuniculus [16] = test: Percent inhibition after intravenously administration compound at 60 min in rabbit; expressed as percent inhibition; format: functional
Oryctolagus cuniculus [17] = test: Selectivity was determined as response after administration (0.1 ug/mg/kg) to that of preantagonist response in rabbit; B2 block only; format: functional, organism-based
Rattus norvegicus [18] = species: Rattus norvegicus; test: Percent recovery was evaluated in rat; format: functional, organism-based
How it was run: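 Same rat uterus preparation. […] Its pD2 is compared with the initial control pD2. The difference against concurrent control gives percentage recovery of agonist response.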

NC(N)=NCCCC(N)C(=O)NC(CCCN=C(N)N)C(=O)N1CCC[C@H]1C(=O)N1C[C@H](O)C[C@H]1C(=O)NCC(=O)N[C@@H](Cc1cccs1)C(=O)N[C@@H](CO)C(=O)N1Cc2ccccc2C[C@@H]1C(=O)N(CC(=O)NC(CCCN=C(N)N)C(=O)O)C1CCCCC1 (stereo in doubt) [listing 1 of 3 here]
Ki (B2 bradykinin receptor [1]): 0.24 nM | Log Ki [2]: -10.11 | half-life [3]: > 6 h | IC50 [4]: > 10000 nM | half-life [5]: > 6 h | half-life [6]: > 6 h | Kb (B2 bradykinin receptor [7]): 0.49 nM | half-life [8]: > 6 h

NC(N)=NCCCC(N)C(=O)NC(CCCN=C(N)N)C(=O)N1CCC[C@H]1C(=O)N1C[C@H](O)C[C@H]1C(=O)NCC(=O)N[C@@H](Cc1cccs1)C(=O)N[C@@H](CO)C(=O)N1Cc2ccccc2C[C@@H]1C(=O)N(CC(=O)NC(CCCN=C(N)N)C(=O)O)C1CCCCC1 (stereo in doubt) [listing 2 of 3 here]
ED50 (Oryctolagus cuniculus [9]): 0.051 µg/mg/kg | ED50 (Oryctolagus cuniculus [10]): 2.9 µg/mg/kg | ED50 (Oryctolagus cuniculus [11]): 0.051 µg/mg/kg | ED50 (Oryctolagus cuniculus [12]): 0.051 µg/mg/kg | ED50 (Oryctolagus cuniculus [13]): 2.9 µg/mg/kg | ED50 (Oryctolagus cuniculus [14]): 2.9 µg/mg/kg | Inhibition (Rattus norvegicus [15]): 100% | Inhibition (Oryctolagus cuniculus [16]): 100%

NC(N)=NCCCC(N)C(=O)NC(CCCN=C(N)N)C(=O)N1CCC[C@H]1C(=O)N1C[C@H](O)C[C@H]1C(=O)NCC(=O)N[C@@H](Cc1cccs1)C(=O)N[C@@H](CO)C(=O)N1Cc2ccccc2C[C@@H]1C(=O)N(CC(=O)NC(CCCN=C(N)N)C(=O)O)C1CCCCC1 (stereo in doubt) [listing 3 of 3 here]
Selectivity (Oryctolagus cuniculus [17]): inactive | Recovery (Rattus norvegicus [18]): 73%

NC(N)=NCCC[C@@H](N)C(=O)N[C@@H](CCCN=C(N)N)C(=O)N1CCC[C@H]1C(=O)N1C[C@H](O)C[C@H]1C(=O)NCC(=O)N[C@@H](Cc1cccs1)C(=O)N[C@@H](CO)C(=O)N1Cc2ccccc2C[C@@H]1C(=O)N1[C@H](C(=O)N[C@@H](CCCN=C(N)N)C(=O)O)C[C@@H]2CCCC[C@@H]21 [ICATIBANT]
half-life [3]: > 6 h | half-life [5]: > 6 h | half-life [6]: > 6 h | Kb (B2 bradykinin receptor [7]): 0.316 nM | half-life [8]: > 6 h
